Values after ≈ are worked out from the molar mass of the structure shown.
Tests used:
[1] = molecular target: T1, Bifunctional epoxide hydrolase 2 (Homo sapiens, UniProt P34913); assay: Inhibition of recombinant human soluble epoxide hydrolase using CMNPC as substrate preincubated for 5 mins followed by substrate addition measured at 5 mins post substrate addition by fluorescence assay in presence of 0.1 mg/mL BSA
T1 sequence (P34913 whole entry): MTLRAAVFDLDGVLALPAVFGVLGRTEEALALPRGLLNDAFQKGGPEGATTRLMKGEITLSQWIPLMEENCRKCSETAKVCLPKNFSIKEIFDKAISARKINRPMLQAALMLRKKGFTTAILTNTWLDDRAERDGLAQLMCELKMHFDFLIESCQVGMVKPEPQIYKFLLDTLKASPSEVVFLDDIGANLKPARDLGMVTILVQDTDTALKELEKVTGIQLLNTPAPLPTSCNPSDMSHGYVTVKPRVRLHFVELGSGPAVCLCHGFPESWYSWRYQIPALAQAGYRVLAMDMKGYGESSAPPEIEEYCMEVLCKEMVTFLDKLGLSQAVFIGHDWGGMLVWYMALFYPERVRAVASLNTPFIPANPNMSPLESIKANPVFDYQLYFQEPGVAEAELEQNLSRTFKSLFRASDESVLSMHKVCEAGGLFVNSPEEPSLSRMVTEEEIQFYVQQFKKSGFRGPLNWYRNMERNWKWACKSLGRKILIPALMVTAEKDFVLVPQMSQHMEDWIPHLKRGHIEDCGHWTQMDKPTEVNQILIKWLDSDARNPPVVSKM

[2] = molecular target: T1, Bifunctional epoxide hydrolase 2; assay: Displacement of ACPU from recombinant human soluble epoxide hydrolase after 1.5 hrs by FRET assay
In short: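 Human sEH was preincubated with an equimolar amount of the fluorescent reporter ACPU for 2 h at rt. The complex (20 nM) was used in 100 mM sodium phosphate with 0.1% gelatin, pH 7.4, on gelatin-precoated plates. Inhibitor was added as 12 two-fold dilutions, with DMSO as control, and incubated 1.5 h. Fluorescence (ex 280/em 450 nm) was normalised to baseline and fitted to a three-state equilibrium model to give Ki.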

[3] = molecular target: T1, Bifunctional epoxide hydrolase 2; assay: Inhibition of recombinant human soluble epoxide hydrolase using CMNPC as substrate preincubated for 5 mins followed by substrate addition measured at 5 mins post substrate addition by fluorescence assay in presence of 1 mg/mL BSA
[4] = Solubility of the compound in sodium phosphate buffer at pH 7.4 after 24 hrs by LC/MS/MS analysis; assay type: physicochemical
In short: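 Compound suspended in 0.1 M sodium phosphate buffer, pH 7.4, containing 1% DMSO, held 24 h at 30 °C, then 1 h at rt. Centrifuged 10,000 rpm for 10 min; supernatant diluted 5-fold in methanol, 15 min at rt to precipitate salt, then re-centrifuged. Supernatant stored at -20 °C until LC/MS-MS quantitation.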

[5] = Metabolic stability in human liver microsomes assessed as compound remaining at 1 uM after 30 mins by LC/MS/MS analysis in absence of NADPH; assay type: ADME; details: read-out: Stability
In short: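 Inhibitor added to human liver microsomes (1 mg/mL final) in 0.1 M potassium phosphate, pH 7.4, with 3 mM MgCl2 and 1 mM EDTA. After 5 min at 37 °C, buffer was added in place of NADPH generating system, then 30 min at 37 °C. Stopped with one volume methanol containing 200 nM CUDA surrogate. LC/MS/MS; % remaining; triplicate average.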

[6] = Metabolic stability in human liver microsomes assessed as compound remaining at 1 uM preincubated for 5 mins followed by NADPH addition measured after 30 mins by LC/MS/MS analysis; assay type: ADME; details: read-out: Stability
In short: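 Human liver microsomes (1 mg/mL final) in 0.1 M potassium phosphate, pH 7.4, 3 mM MgCl2, 1 mM EDTA, were preincubated with inhibitor 5 min at 37 °C. Reaction was started with NADPH generating system and run 30 min at 37 °C. Quenched with one volume methanol containing 200 nM CUDA surrogate. LC/MS/MS; % remaining; triplicate average.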

[7] = molecular target: T2, Bifunctional epoxide hydrolase 2 (Homo sapiens) (UniProt P34913)
T2 sequence (whole entry): T1 sequence (P34913 whole entry)

| Structure (SMILES) | IC50 [1] [nM] | Ki [2] [nM] | IC50 [3] [nM] | solubility at 24 h [4] [µM] | remaining at 0.5 h, 1 µM [5] [%] | remaining at 0.5 h, 1 µM [6] [%] | T1/2 [7] [min] |
| --- | --- | --- | --- | --- | --- | --- | --- |
| CCC(CNC(=O)NCCCCNC(=O)NCC(CC)C12CC3CC(CC(C3)C1)C2)C12CC3CC(CC(C3)C1)C2 (configuration not stated) | 2.3 |  |  |  |  |  |  |
| O=C(NCCCCCCCCNC(=O)NC12CC3CC(CC(C3)C1)C2)NC12CC3CC(CC(C3)C1)C2 | 997 |  |  |  |  |  |  |
| O=C(NCCNC(=O)NCC12CC3CC(CC(C3)C1)C2)NCC12CC3CC(CC(C3)C1)C2 | 179 |  |  |  |  |  |  |
| O=C(NCCCCNC(=O)NC1C2CC3CC(C2)CC1C3)NC1C2CC3CC(C2)CC1C3 (configuration not stated) | 10.4 |  |  |  |  |  |  |
| O=C(NCCCCNC(=O)NC12CC3CC(CC(C3)C1)C2)NC12CC3CC(CC(C3)C1)C2 | 7.2 |  |  |  |  |  |  |
| O=C(NCC12CC3CC(CC(C3)C1)C2)Nc1ccc(NC(=O)NCC23CC4CC(CC(C4)C2)C3)cc1 | 780 |  |  |  |  |  |  |
| O=C(Nc1ccc(NC(=O)NC23CC4CC(CC(C4)C2)C3)cc1)NC12CC3CC(CC(C3)C1)C2 | 19.5 |  |  |  |  |  |  |
| O=C(NCCCCCCNC(=O)NCC12CC3CC(CC(C3)C1)C2)NCC12CC3CC(CC(C3)C1)C2 |  | 3.4 | 0.7 | 50 (≈ 24.9 µg/mL) | 102 | 3 | 10 |
| O=C(NCCCCCCCCNC(=O)NC1C2CC3CC(C2)CC1C3)NC1C2CC3CC(C2)CC1C3 (configuration not stated) | 2.6 | 2.4 | 4.1 | 5 (≈ 2.49 µg/mL) | 100 | 36 | 2.5 |
| CCC(CNC(=O)NCCCCCCCCNC(=O)NCC(CC)C12CC3CC(CC(C3)C1)C2)C12CC3CC(CC(C3)C1)C2 (configuration not stated) | 1440 |  |  |  |  |  |  |
| CC(NC(=O)NCCCCCCCCNC(=O)NC(C)C12CC3CC(CC(C3)C1)C2)C12CC3CC(CC(C3)C1)C2 (configuration not stated) | 0.5 | 3.1 | 0.8 | 10 (≈ 5.55 µg/mL) | 100 | 11 | 11 |
| O=C(NC12CC3CC(CC(C3)C1)C2)NC12CC3CC(CC(C3)C1)C2 | 1.2 |  | 1.3 | 5 (≈ 1.64 µg/mL) | 93 | 19 |  |
| O=C(NCC1CCN(C(=O)NCC23CC4CC(CC(C4)C2)C3)CC1)NCC12CC3CC(CC(C3)C1)C2 | 39.7 |  |  |  |  |  |  |
| CC(NC(=O)NCCCCNC(=O)NC(C)C12CC3CC(CC(C3)C1)C2)C12CC3CC(CC(C3)C1)C2 (configuration not stated) | 1.2 | 2.7 | 2.5 | 10 (≈ 4.99 µg/mL) | 92 | 24 | 8 |
| O=C(NCCCCNC(=O)NCC12CC3CC(CC(C3)C1)C2)NCC12CC3CC(CC(C3)C1)C2 | 26.3 |  |  |  |  |  |  |
| O=C(NCCCCCCCCNC(=O)NCC12CC3CC(CC(C3)C1)C2)NCC12CC3CC(CC(C3)C1)C2 | 7.3 |  |  |  |  |  |  |
| CC(NC(=O)Nc1ccc(NC(=O)NC(C)C23CC4CC(CC(C4)C2)C3)cc1)C12CC3CC(CC(C3)C1)C2 (configuration not stated) | 161 |  |  |  |  |  |  |
| O=C(NC1CCCCC1)NC1CCCCC1 [1,3-DICYCLOHEXYLUREA] |  |  |  | 5 (≈ 1.12 µg/mL) | 100 | 22 |  |

Source: ChEMBL document CHEMBL3259769, “Symmetric adamantyl-diureas as soluble epoxide hydrolase inhibitors” (Bioorg Med Chem Lett, 2014)
